Test [1] has as its system Neuronal progenitor cell. The test is described as follows: Induction of neuronal differentiation in C57BL/6J mouse neuronal progenitor cells assessed as increase in Map2/beta actin mRNA level at 1 uM treated for every second day for 4 days by RT-PCR analysis relative to control. It counts as functional, cell-based. The gist of the method: (§1)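 C57BL/6J E14 mouse cerebral neural stem cells were cultured 24 h after seeding. They were then treated with 1 µM analogue or ethanol control for 4 days, dosed every second day. mRNA was extracted, and Map2, Gfap and β-actin were quantified by real-time PCR. Map2/β-actin or Gfap/β-actin ratios were normalized to the EtOH control (set at 1.0). Values are means of three independent experiments; significance by Dunnett's t-test.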

The test system of test [2] is Neuronal progenitor cell. In words: Induction of neuronal differentiation in C57BL/6J mouse neuronal progenitor cells assessed as increase in relative ratio of Map2/Gfap mRNA level at 1 uM treated for every second day for 4 days by RT-PCR analysis relative to control. Format: functional, cell-based. The gist of the method:
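E14 C57BL/6J mouse cerebral neural progenitor cells were treated with 1 µM analogue or ethanol every second day for 4 days. Map2 and Gfap mRNA (each relative to β-actin) were measured by real-time PCR. The Map2/Gfap ratio was calculated and normalized to the EtOH control (set at 1.0).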

Test [3] concerns Neuronal progenitor cell. The test is described as follows: Induction of neuronal differentiation in C57BL/6J mouse neuronal progenitor cells assessed as expression of Gfap at 1 uM treated for every second day for 4 days measured after 48 hrs by DAPI-staining based immunofluorescence method. Format: functional. Summed up:
(§2)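 Neural stem cells taken from embryonic day 14 cerebrum of C57BL/6J mice, dispersed with trypsin/DNase I at 37 °C, seeded and grown 1 day at 37 °C, 5% CO2. Medium replaced with 10% FCS DMEM (low glucose) containing 1 µM analogue; ethanol at 0.1% as control. After 48 h, cells permeabilized with 0.2% Triton X-100. Staining used anti-Map2 (CF594, red) and anti-Gfap (CF488A, green), each overnight at 4 °C, with DAPI nuclei, then fluorescence microscopy.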

Test [4] concerns Neuronal progenitor cell. The test is described as follows: Induction of neuronal differentiation in C57BL/6J mouse neuronal progenitor cells assessed as expression of Map2 at 1 uM treated for every second day for 4 days measured after 48 hrs by DAPI-staining based immunofluorescence method. Format: functional. The gist of the method: as §2
Test [5] is described as follows: Induction of neuronal differentiation in C57BL/6J mouse neuronal progenitor cells assessed as fold increase in Map2/beta-actin mRNA level at 1 uM treated for every second day for 4 days by RT-PCR analysis relative to control. Format: functional, Neuronal progenitor cell. Summed up:
as §1

Test [6] relates to Neuronal progenitor cell. The test is described as follows: Induction of neuronal differentiation in C57BL/6J mouse neuronal progenitor cells assessed as increase in Gfap/beta-actin mRNA level at 1 uM treated for every second day for 4 days by RT-PCR analysis relative to control. Format: functional, cell-based. The gist of the method: as §1

We go through five molecules from ChEMBL document CHEMBL4007436, “Synthesis of Novel Synthetic Vitamin K Analogues Prepared by Introduction of a Heteroatom and a Phenyl Group That Induce Highly Selective Neuronal Differentiation of Neuronal Progenitor Cells” (2017).

Activity calls are given as the source filed them. The rule behind the calls is not given here.

As for `CC1=C(C/C=C(\C)CC/C=C(\C)CNc2ccccc2)C(=O)c2ccccc2C1=O`, the outcome in the test with Neuronal progenitor cell [1] was Active.
As for `CC1=C(C/C=C(\C)CC/C=C(\C)CC/C=C(\C)COc2cccc(C)c2)C(=O)c2ccccc2C1=O`, the result with Neuronal progenitor cell [2], in the test on Neuronal progenitor cell [1] and in the test with Neuronal progenitor cell [4] was Active. The outcome in the test with Neuronal progenitor cell [3] was inactive.
Consider `CC(C)=CCC/C(C)=C/CC/C(C)=C/CC/C(C)=C/CC1=C(C)C(=O)c2ccccc2C1=O` [MENATETRENONE], for which the “fold change (FC)” value in test [5] is >2. The result in the test on Neuronal progenitor cell [6], with Neuronal progenitor cell [3] and with Neuronal progenitor cell [4] was Active.
For the molecule `CC1=C(C/C=C(\C)CC/C=C(\C)CC/C=C(\C)COc2ccccc2)C(=O)c2ccccc2C1=O`, the outcome in the test on Neuronal progenitor cell [1] was Active.
Turning to `CC1=C(C/C=C(\C)CC/C=C(\C)CNc2ccc(F)cc2)C(=O)c2ccccc2C1=O`, the fold change (FC) in test [5] is > 2. Moreover, the result with Neuronal progenitor cell [2] and in the test with Neuronal progenitor cell [4] was Active. Besides, in the test on Neuronal progenitor cell [3], the result was inactive.
